{
  "source": "paper PMC4130341",
  "about": "(Journal of nuclear medicine : official publication, Society …, 2013)",
  "key": {"[1]": {"test": "Small-animal PET, static scans, BxPC3 xenografts", "format": "in vivo, mice", "settings": "female, nu/nu, mouse, iv, total radioactivity", "summary_of_the_method": "(§1)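 Nu/nu female mice (6 wk) carried BxPC3 shoulder xenografts of 10 mm diameter. Under isoflurane they were dosed intravenously (tail vein) with 2–3 MBq of 18F-fluorobenzoate-labelled peptide. Rodent microPET 5-min static scans were taken at 0.5, 1 and 2 h. Tumor, kidney, liver and hind-leg muscle signals were quantified, given as mean ± SD (n = 4–5 per tracer) and compared by 2-tailed t test, P < 0.05.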"}, "[2]": {"system": "BxPC3 (integrin αvβ6–positive) pancreatic adenocarcinoma xenografted tumors", "test": "Small-animal PET, static scans, BxPC3 xenografts", "format": "in vivo, mice", "settings": "mean ± SD", "summary_of_the_method": "as §1"}, "[3]": {"system": "BxPC3 xenografted tumors; heart (blood) radioactivity", "test": "Dynamic PET", "format": "in vivo", "settings": "from radioactivity in the heart, 10-min dynamic PET, mice, tail vein", "summary_of_the_method": "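Female nu/nu mice (6 wk) received 10^7 BxPC3 or HEK-293 cells subcutaneously in the shoulder and grew tumors to 10 mm diameter. Under isoflurane, mice got 2–3 MBq of 18F-fluorobenzoate-labelled peptide by tail vein. A 10-min dynamic scan was acquired on a rodent microPET. Mean signal in ellipsoid regions of interest was quantified.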"}, "[4]": {"system": "BxPC3 (integrin αvβ6–positive) tumors", "test": "Excised tissue biodistribution", "format": "in vivo, mice", "settings": "γ-counter, mean ± SD", "summary_of_the_method": "(§2)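 Tumors were grown as subcutaneous shoulder xenografts (10^7 BxPC3 or HEK-293 cells) in 6-wk female nu/nu mice to 10 mm diameter. Isoflurane-anaesthetised mice received 2–3 MBq of 18F-fluorobenzoate peptide by tail vein and were euthanised at 0.5 or 2 h. Weighed tissues were γ-counted and expressed as decay-corrected %ID/g, mean ± SD. Group sizes: BxPC3 3 (0.5 h), 4–5 (2 h); 293 3 (0.5 h), 3–4 (2 h); nontumor 6 (0.5 h), 8 (2 h).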"}, "[5]": {"system": "293 (integrin αvβ6–negative) tumors", "test": "Excised tissue biodistribution", "format": "in vivo, mice", "settings": "γ-counter, mean ± SD", "summary_of_the_method": "as §2"}, "BxPC3 tumors": {"system": "BxPC3 tumors", "test": "Coinjection study with unlabeled peptide, excised tissue biodistribution", "format": "in vivo, mice", "settings": "250 µg unlabeled S02 coinjected"}},
  "note": "Bridge positions count the residues as written; N and C are the ends. Peptide text beside a SMILES is read from it. * marks the point of attachment. Benzoyl(4-F) = O=C(c1ccc(F)cc1)*",
  "data": [
    {"compound": "CC[C@H](C)[C@@H]1NC(=O)[C@@H]2CSSC[C@H](NC(=O)CNC(=O)c3ccc(F)cc3)C(=O)N[C@@H](CCCNC(=N)N)C(=O)N[C@@H](CO)C(=O)N[C@@H](CC(C)C)C(=O)N[C@@H](C)C(=O)N[C@@H](CCCNC(=N)N)C(=O)N[C@@H]([C@@H](C)O)C(=O)N[C@@H](CC(=O)O)C(=O)N[C@@H](CC(C)C)C(=O)N[C@@H](CC(=O)O)C(=O)N[C@@H](Cc3c[nH]cn3)C(=O)N[C@@H](CC(C)C)C(=O)N[C@@H](CCCNC(=N)N)C(=O)NCC(=O)N[C@@H](CCCNC(=N)N)C(=O)N[C@H]3CSSC[C@H](NC1=O)C(=O)N[C@@H](CC(C)C)C(=O)N[C@@H](CCC(=O)O)C(=O)N[C@@H](CC(N)=O)C(=O)NCC(=O)N[C@@H](Cc1ccccc1)C(=O)N[C@H](C(=O)NCC(=O)O)CSSC[C@H](NC(=O)[C@H](CC(=O)O)NC(=O)[C@H](CO)NC(=O)[C@H](CC(=O)O)NC(=O)[C@H](CO)NC(=O)[C@H](CO)NC3=O)C(=O)N[C@@H](CC(C)C)C(=O)N[C@@H](C)C(=O)N[C@@H](CCC(=O)O)C(=O)N2", "note": "[^18F-fluorobenzoate-S02] ({Benzoyl(4-F)}-GCRSLARTDLDHLRGRCSSDSDCLAECICLENGFCG-OH; disulfide 2-27, 17-29, 23-35; C-terminus assumed)", "values": [
      {"measurement": "tissue uptake at 1 h", "setting": "[1]; kidney", "result": "7 ± 3", "unit": "%ID/g"},
      {"measurement": "tissue uptake at 1 h", "setting": "[1]; liver", "result": "0.3 ± 0.1", "unit": "%ID/g"},
      {"measurement": "kidney uptake, PET", "setting": "[2]; 0.5 h", "result": "18% ± 6%"},
      {"measurement": "tumor uptake, PET, BxPC3", "setting": "[2]; 0.5 h after injection, 2–3 MBq tail vein, nude mice, n = 4–5", "result": "1.3% ± 0.4%"},
      {"measurement": "tumor signal, PET, BxPC3", "setting": "[2]; 1 h after injection, 2–3 MBq tail vein", "result": "0.7 ± 0.3", "unit": "% ID/g"},
      {"measurement": "liver uptake, PET", "setting": "[2]; time not printed at place (given beside the 0.5 h kidney values)", "result": "0.9% ± 0.3%"},
      {"measurement": "blood clearance half-time", "setting": "[3]", "result": 1.8, "unit": "min"},
      {"measurement": "tumor uptake, excised tissue, BxPC3", "setting": "[4]; 0.5 h after injection, n = 3", "result": "0.71 ± 0.13", "unit": "%ID/g"},
      {"measurement": "tumor uptake, excised tissue, BxPC3", "setting": "[4]; 2 h after injection, n = 4–5", "result": "0.24 ± 0.06", "unit": "%ID/g"},
      {"measurement": "tumor uptake, excised tissue, 293", "setting": "[5]; 0.5 h after injection, n = 3", "result": "0.11 ± 0.02", "unit": "%ID/g"},
      {"measurement": "tumor uptake, excised tissue, 293", "setting": "[5]; 2 h after injection, n = 3–4", "result": "0.10 ± 0.05", "unit": "%ID/g"},
      {"measurement": "effect of unlabeled peptide coinjection on tumor uptake", "setting": "BxPC3 tumors", "result": "does not demonstrate tumor uptake reduction"}
    ]}
  ]
}
